hERG protect: hERG (human) protection from proarrhythmic block | Q12809 | CHO-hERG, FluxOR thallium flux, dofetilide IC70 present | activation (rescue from dofetilide block), less the hit threshold, % at 10 µM | 0.51% of 310,000 active;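 active = activation above the mean of controls blocked by dofetilide plus 5 SD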;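 also: thallium influx through hERG after potassium depolarization seen as dye fluorescence rise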
KCNQ1 pot: human KCNQ1 channel potentiation or activation | P51787 | CHO-K1 KCNQ1, thallium flux FluxOR fluorescence; stronger effect = higher value | B-score at 10 µM | 0.35% of 310,000 active | AID 2648;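 active = fluorescence ratio B-score, a plate-corrected score, at least three library SD, with initial intensity B-score within 5 SD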
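Assay system: CHO-K1 cells stably expressing KCNQ1. Medium: assay buffer for compound exposure, DMSO matched across wells. Timing: 37 °C overnight plating, 90-min dark dye load, 20-min compound pretreatment. Signal: kinetic FluxOR fluorescence, 10 s baseline plus 110 s post-stimulus.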
KCNQ1 inh: human KCNQ1 channel inhibition; CHO-K1 KCNQ1, FluxOR thallium flux fluorescence; stronger effect = higher value; B-score at 10 µM; 1.3% of 310,000 active;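 active = compounds whose thallium flux B-score, printed positive for inhibition, exceeds three library SD while starting fluorescence stays within three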;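 also: channel opened by potassium depolarization with thallium stimulus after 20 min compound exposure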
Kir21 block: Kir2.1 (mouse) channel inhibition | B-score at 10 µM | 0.85% of 310,000 active | AID 1672 | P35561 | HEK293-Kir2.1, FluxOR thallium flux fluorescence; stronger effect = lower value;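 active = fluorescence ratio B-score at or below minus 3 SD of library scores, with starting-brightness B-score within 2 SD, cut at about -4.2 in these data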;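 also: channel flux triggered by added potassium and thallium sulfate stimulus; B-score of peak minus minimum fluorescence over baseline after thallium stimulus; more negative B-score means stronger Kir2.1 block with less thallium influx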
KCNK3 block: human KCNK3 channel inhibition, primary screen; 0.84% of 340,000 active; O14649; CHO-KCNK3 thallium flux, FluxOR fluorescence; stronger effect = lower value; B-score at 10 µM;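 active = B-score under library mean minus 4 SD, starting fluorescence ratio at most library mean plus 5 SD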;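 also: more negative B-score means stronger inhibition of thallium flux through KCNK3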
KCNK9 block: inhibitors of human KCNK9 two-pore domain potassium channel. 1.2% of 310,000 active. HEK293 KCNK9, FluxOR thallium flux fluorescence; stronger effect = lower value. AID 488922. Q9NPC2. B-score at 10 µM;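 active = ratio B-score over 3 SD below the library mean, with starting fluorescence within 5 SD of its mean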;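 also: negative B-score means less thallium flux so channel inhibition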
Target sequence (Q9NPC2 whole entry, looked up, the tested form may be a part): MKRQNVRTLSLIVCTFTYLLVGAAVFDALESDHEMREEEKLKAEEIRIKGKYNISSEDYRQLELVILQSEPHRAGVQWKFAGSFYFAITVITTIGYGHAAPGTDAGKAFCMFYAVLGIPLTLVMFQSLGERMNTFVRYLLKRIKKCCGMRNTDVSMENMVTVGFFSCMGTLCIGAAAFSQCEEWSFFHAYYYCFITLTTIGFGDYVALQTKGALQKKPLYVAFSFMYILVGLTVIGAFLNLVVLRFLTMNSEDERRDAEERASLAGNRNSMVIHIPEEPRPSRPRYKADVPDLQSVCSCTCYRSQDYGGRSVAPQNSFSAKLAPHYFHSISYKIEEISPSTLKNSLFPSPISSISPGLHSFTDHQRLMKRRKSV
KCNK9 block conf: confirmation of human KCNK9 potassium channel inhibitors; shares compounds with KCNK9 block; HEK293 KCNK9 cells, FluxOR thallium flux fluorescence; inhibition, % at 10 µM; 43% of 4,900 active;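 active = thallium signal inhibited by more than 5 SD of the compound-free buffer control wells, on both duplicate plates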;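 also: 0% = assay buffer control wells without compound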
Kir2-1 spec: selectivity of KCNK9 modulators against mouse Kir2.1; shares compounds with KCNK9 block; Kir2.1 cells, FluxOR thallium flux fluorescence; inhibition, % at 10 µM; 4% of 4,900 active; AID 492993;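 active = thallium signal drop more than 5 SD beyond the mean of the no-compound control wells, seen in both duplicate plates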;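 also: signal is fluorescence rise after thallium addition divided by baseline fluorescence; plate controls were assay buffer only for no effect and full block by chlorpromazine control for full effect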
KCNK9 uninduced: second counter-screen for KCNK9 modulators: effect in non-induced cells. shares compounds with KCNK9 block. non-induced KCNK9-HEK293, FluxOR thallium flux. inhibition, % at 10 µM. 40% of 4,900 active. AID 492997;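 active = thallium signal drop beyond 5 SD of the untreated control mean, on both duplicate plates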;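 also: plate controls were buffer only IC0 wells for no effect and SID17386958 at its maximal inhibitory level for full effect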
An asterisk follows results filed as active. Sampled rows, rich in hits. Any-hit rate of the full collection: about 3.8%.

Screening CC(=O)c1cc(CC=C(C)C)c(O)cc1O returned hERG protect -9.8, KCNQ1 pot inactive, KCNQ1 inh inactive, Kir21 block 1.18, KCNK3 block inactive, KCNK9 block -8.65*, KCNK9 block conf 27.0%*, Kir2-1 spec inactive and KCNK9 uninduced inactive.
For O=C(OCC1OC(n2ncc(=O)[nH]c2=O)C(OC(=O)c2ccccc2)C1OC(=O)c1ccccc1)c1ccccc1 (stereo not given) the results were hERG protect -24.5, KCNQ1 pot inactive, KCNQ1 inh inactive, Kir21 block -0.49, KCNK3 block inactive, KCNK9 block inactive, KCNK9 block conf inactive, Kir2-1 spec inactive and KCNK9 uninduced 33.0%*.
`Cc1ccc(S(=O)(=O)/N=C2/NC(=O)/C(=C\c3ccccc3)S2)cc1` gave KCNK3 block inactive.
For O=C(N/N=C\c1cccc(Cl)c1)c1ccc(Cn2cc(Br)c([N+](=O)[O-])n2)o1 the results were hERG protect -9.7, KCNQ1 pot inactive, KCNQ1 inh inactive, Kir21 block -1.42, KCNK3 block inactive, KCNK9 block -16.4*, KCNK9 block conf 67.5%*, Kir2-1 spec inactive and KCNK9 uninduced 32.0%*.
Screening CCCCOC(=O)Cn1c(-c2ccccc2)nc2ccccc2c1=O returned hERG protect -6.8, KCNQ1 pot inactive, KCNQ1 inh inactive, Kir21 block 1.21, KCNK3 block inactive, KCNK9 block -11.4*, KCNK9 block conf 56.5%*, Kir2-1 spec inactive and KCNK9 uninduced 52.0%*.
`CCOc1ccccc1NC(=O)C1C2CCC3C(CCC21)C3(Cl)Cl` (stereo not given) gave hERG protect -7.3, KCNQ1 pot inactive, KCNQ1 inh inactive, Kir21 block -0.87, KCNK3 block inactive, KCNK9 block inactive, KCNK9 block conf inactive, Kir2-1 spec inactive and KCNK9 uninduced 31.5%*.
`Cc1ccc(C(=O)COC(=O)CNC(=O)c2ccccc2)s1` gave KCNK3 block inactive.
COc1cccc(CNCc2ccc(OC)cc2OC)c1 was read as hERG protect -6.6, KCNQ1 pot inactive, KCNQ1 inh inactive, Kir21 block -1.88, KCNK3 block inactive and KCNK9 block inactive.
`COc1ccc2c(c1)CCc1sc(NC(=O)c3ccco3)nc1-2` gave hERG protect -14.4, KCNQ1 pot inactive, KCNQ1 inh inactive, Kir21 block 0.37, KCNK3 block inactive, KCNK9 block -8.4*, KCNK9 block conf 26.5%*, Kir2-1 spec inactive and KCNK9 uninduced inactive.
Screening C=CCOC(=O)C1=C(C)OC(N)=C(C#N)C1c1c(C)nn(-c2ccccc2)c1Cl (stereo not given) returned hERG protect -7.0, KCNQ1 pot inactive, KCNQ1 inh inactive, Kir21 block -0.88, KCNK3 block -10.5*, KCNK9 block -8.41*, KCNK9 block conf 49.5%*, Kir2-1 spec inactive and KCNK9 uninduced 34.0%*.
COc1ccc(NC(=O)Cc2ccsc2)cc1S(=O)(=O)N1CCOCC1 was read as KCNK3 block inactive.
For N#CCC(=O)Nc1ccc(C(F)(F)F)cc1N1CCOCC1 the results were hERG protect 1.6, KCNQ1 pot inactive, KCNQ1 inh inactive, Kir21 block -0.88, KCNK3 block inactive and KCNK9 block inactive.
For COc1ccc(OC)c(S(=O)(=O)N2CCCC(C(=O)NCCN3CCOCC3)C2)c1 (stereo not given) the results were hERG protect -1.5, KCNQ1 pot inactive, KCNQ1 inh inactive, Kir21 block 0.32, KCNK3 block inactive and KCNK9 block inactive.
COCCCN1CCN(C2Cc3ccccc3Sc3ccc(Cl)cc32)CC1 (stereo not given) was read as hERG protect -25.5, KCNQ1 pot inactive, KCNQ1 inh inactive, Kir21 block -2.26, KCNK3 block inactive and KCNK9 block inactive.
`O=C(c1ccccc1Br)N1N=C(c2ccccc2)CC1c1ccccc1F` (stereo not given) gave hERG protect -0.7, KCNQ1 pot inactive, KCNQ1 inh inactive, Kir21 block 1.71, KCNK3 block inactive and KCNK9 block inactive.
CCCCn1cc(C(=O)c2cc(Br)ccc2O)cc(C#N)c1=O was read as hERG protect -11.5, KCNQ1 pot inactive, KCNQ1 inh inactive, Kir21 block 0, KCNK3 block inactive and KCNK9 block inactive.
Screening CC1(C)Cc2ccccc2C(N/N=C/c2ccc(Cl)cc2)=N1 returned hERG protect -12.5, KCNQ1 pot inactive, KCNQ1 inh inactive, Kir21 block -0.03, KCNK3 block inactive, KCNK9 block inactive, KCNK9 block conf inactive, Kir2-1 spec inactive and KCNK9 uninduced inactive.
COc1ccc(NC(=O)CSc2nnc(Cc3cccs3)n2-c2ccc(C)cc2)cc1 was read as hERG protect -6.6, KCNQ1 pot inactive, KCNQ1 inh inactive, Kir21 block -1, KCNK3 block inactive, KCNK9 block inactive, KCNK9 block conf inactive, Kir2-1 spec inactive and KCNK9 uninduced inactive.
COc1ccc([N+](=O)[O-])cc1-c1[nH]c(-c2ccc(C(=O)O)cc2)nc1-c1ccccc1 was read as hERG protect -7.6, KCNQ1 pot inactive, KCNQ1 inh inactive, Kir21 block -0.35, KCNK3 block inactive and KCNK9 block inactive.
C=CCN1C(=O)C(Cc2ccccc2)S/C1=N/N=C/c1cccs1 (stereo not given) was read as hERG protect -8.7, KCNQ1 pot inactive, KCNQ1 inh 8*, Kir21 block -1.41, KCNK3 block inactive, KCNK9 block inactive, KCNK9 block conf inactive, Kir2-1 spec inactive and KCNK9 uninduced inactive.
Screening CC1(C)Cc2c(C#N)c(N3CCCC3)nc(-c3ccco3)c2CO1 returned hERG protect -25.6, KCNQ1 pot inactive, KCNQ1 inh inactive, Kir21 block 0.39, KCNK3 block inactive, KCNK9 block inactive, KCNK9 block conf inactive, Kir2-1 spec inactive and KCNK9 uninduced inactive.
`Cc1nn(-c2ccccc2)c(Cl)c1/C=N\NC(=O)c1cncc(Br)c1` gave hERG protect -12.3, KCNQ1 pot inactive, KCNQ1 inh inactive, Kir21 block -0.11, KCNK3 block inactive and KCNK9 block inactive.
